Results gathered from unrelated publications.
Lines come from different studies, so protocols differ.
Target: Serine/threonine-protein kinase LATS2 (LATS2, Homo sapiens, UniProt Q9NRM7)
One construct used (Q9NRM7 1-1088): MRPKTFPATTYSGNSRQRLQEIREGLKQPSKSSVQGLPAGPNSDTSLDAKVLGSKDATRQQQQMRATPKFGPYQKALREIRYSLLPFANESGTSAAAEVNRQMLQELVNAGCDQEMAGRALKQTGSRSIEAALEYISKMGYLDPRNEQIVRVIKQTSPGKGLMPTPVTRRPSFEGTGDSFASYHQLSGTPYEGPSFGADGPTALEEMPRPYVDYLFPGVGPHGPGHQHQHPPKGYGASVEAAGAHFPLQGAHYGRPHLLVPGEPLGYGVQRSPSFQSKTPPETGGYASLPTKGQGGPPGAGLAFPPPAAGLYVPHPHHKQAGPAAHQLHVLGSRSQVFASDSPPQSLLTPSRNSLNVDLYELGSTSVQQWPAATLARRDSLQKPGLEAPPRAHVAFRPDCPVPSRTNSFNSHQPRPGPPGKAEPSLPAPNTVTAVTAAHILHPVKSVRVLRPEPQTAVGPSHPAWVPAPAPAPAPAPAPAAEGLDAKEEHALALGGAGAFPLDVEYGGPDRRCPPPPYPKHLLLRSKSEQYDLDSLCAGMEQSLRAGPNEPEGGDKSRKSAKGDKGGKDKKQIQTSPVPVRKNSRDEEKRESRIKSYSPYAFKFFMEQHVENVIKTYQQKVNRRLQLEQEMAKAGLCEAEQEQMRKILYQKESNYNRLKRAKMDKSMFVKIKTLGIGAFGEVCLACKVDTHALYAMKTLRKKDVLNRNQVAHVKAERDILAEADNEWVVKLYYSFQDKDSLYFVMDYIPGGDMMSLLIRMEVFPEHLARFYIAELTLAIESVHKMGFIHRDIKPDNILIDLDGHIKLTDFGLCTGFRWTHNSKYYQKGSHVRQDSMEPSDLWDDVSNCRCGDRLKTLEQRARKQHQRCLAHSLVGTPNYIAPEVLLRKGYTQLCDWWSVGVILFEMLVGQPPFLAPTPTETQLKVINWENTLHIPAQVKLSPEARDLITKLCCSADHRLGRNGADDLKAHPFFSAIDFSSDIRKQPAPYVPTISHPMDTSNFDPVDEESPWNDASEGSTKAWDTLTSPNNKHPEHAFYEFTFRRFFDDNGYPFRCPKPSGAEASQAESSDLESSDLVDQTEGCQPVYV

For `NS(=O)(=O)c1cc(NC(=O)Cc2ccccc2)ccc1Oc1cccc(Cl)c1`, the remaining binding was 94% (cell-free assay, competition with immobilised ligand; 1 µM).
For `O=C(c1ccc(Nc2ncc(Cl)c(-c3cc4ccccc4s3)n2)cc1)N1CCC(N2CCCC2)CC1`, the remaining binding was 15% (binding, competition with immobilised ligand; 1 µM).
The remaining binding of `Cc1nccc(COC(=O)N2C[C@@H]3[C@@H](CNC(=O)c4ccc5[nH]nnc5c4)[C@@H]3C2)n1` is reported as 97% (cell-free assay, competition with immobilised ligand; 1 µM).
The remaining binding of `COc1cnc(Nc2cccc(S(N)(=O)=O)c2)nc1N1CCN(c2ccccc2)CC1` is reported as 74% (binding, competition with immobilised ligand; 1 µM).
`O=C(NCC1CCOCC1)c1n[nH]cc1NC(=O)c1c(F)cccc1F` gave a remaining binding of 87% (binding, competition with immobilised ligand; 1 µM).
For `CN(C)c1ncc(F)c(-c2cnn3ncccc23)n1`, the remaining binding was 72% (binding; 1 µM).
With `c1cncc(-c2cccc(Nc3nccc(NC4CCCCC4)n3)c2)c1` the remaining binding was 12% (binding, competition with immobilised ligand; 10 µM).
With `CN(c1nccc(-c2cnn3ncccc23)n1)C1CC1` the remaining binding was 100% (binding; 1 µM).
For `CCCCN(CCCC)C(=O)CN1C[C@@H](c2cc(OC)c3c(c2)OCO3)[C@H](C(=O)O)[C@H]1CC(C)(C)CCC`, the remaining binding was 100% (cell-free assay, competition with immobilised ligand; 1 µM).
`C[C@H]1CCN(c2nccc(-c3cnn4ncccc34)n2)C1` gave a remaining binding of 83% (binding; 1 µM).
`FC(F)(F)c1ccc2c(c1)nc(-c1cccnc1)n2C1CC1` has a remaining binding of 100% (cell-free assay, competition with immobilised ligand; 1 µM).
`FC(F)(F)Oc1cccc(-c2cnc3ccc(-c4ccncc4)nn23)c1` has a remaining binding of 38% (cell-free assay, competition with immobilised ligand; 5 µM).
`F[C@@H]1CCN(c2nccc(-c3cnn4ncccc34)n2)C1` has a remaining binding of 100% (binding; 1 µM).
The remaining binding of `CN(C)CC#Cc1ccc(OCCCc2sc(N3CCc4cccc(C(=O)Nc5nc6ccccc6s5)c4C3)nc2C(=O)O)c(F)c1` is reported as 95% (cell-free assay, competition with immobilised ligand; 1 µM).
`c1cnn2ncc(-c3ccnc(N4CCC45COC5)n3)c2c1` gave a remaining binding of 88% (binding; 1 µM).
For `O=C(NCCCN1CCOCC1)c1ccc(Nc2nccc(-c3cc4ccccc4s3)n2)cc1`, the remaining binding was 100% (binding, competition with immobilised ligand; 1 µM).
With `COc1ncc2cc3ccccc3nc2c1C#N` the remaining binding was 90% (cell-free assay, competition with immobilised ligand; 5 µM).
For `CS(=O)(=O)NCC[C@H](NC(=O)c1cncc2c1cnn2-c1ccc(F)cc1)c1ccnc(S(C)(=O)=O)c1`, the remaining binding was 97% (cell-free assay, competition with immobilised ligand; 1 µM).
`Cc1cnc(Nc2ccc(C(=O)N3CCC(N4CCCC4)CC3)cc2)nc1-c1cc2ccccc2s1` has a remaining binding of 44% (binding, competition with immobilised ligand; 1 µM).
With `CN(C)c1nccc(-c2cnn3ncccc23)n1` the remaining binding was 64% (binding; 1 µM).
